High-throughput results as filed in PubChem BioAssay.
An excerpt weighted towards active compounds, which were near 4.2% of everything screened.
CHOP inhibitor: inhibitors of CHOP promoter induction, primary screen, cell-based, unfolded protein response, luciferase reporter; actives 3.8% (n = 220,000); CHO-K1 CHOP-promoter luciferase, tunicamycin-induced, 15-18 h; AID 2732, 2010; inhibition, % at 10 µM;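 active = compounds that reduced the stress-induced luciferase reporter signal by more than about 70% of percent inhibition, limit read from the data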;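 note: 0% = tunicamycin plus vehicle and 100% = wells without tunicamycin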
Lipid droplet: inhibitors of hepatocyte lipid droplet formation, primary screen, imaging, high-throughput imaging, BODIPY stain; AML12 mouse hepatocytes, oleate lipid droplets; inhibition, % at 6.5 µM; actives 0.4% (n = 240,000);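 active = lipid droplet intensity inhibited by at least 50%, with more than 500 cells counted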
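Assay system: AML12 mouse liver cells | Compound dosing: One dose, 6.5 µM compound | Read-out basis: Droplet intensity reduction, % inhibition | Measured by: Fluorescence imaging, 20x objective, two fields per well | Schedule: Overnight treatment with compound plus oleate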
UPR CHOP act: activators of apoptotic CHOP UPR arm, primary screen, cell-based, CHO-CHOP luciferase reporter, luminescence, uHTS; UPR activation; percent of tunicamycin response over DMSO baseline; AID 449763, 2010; activation, % at 10 µM; actives 0.34% (n = 330,000);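 active = at 10 µM dose, activation of 40% or more, normalized to positive control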;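 note: 100% = tunicamycin at 10 µg/mL and 0% = DMSO alone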
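Dosing – one dose, 10 µM in 0.5% DMSO · System – CHO-CHOP cells, stable luciferase reporter of PERK-eIF2a-CHOP signalling · Input – 500 cells/well · Control set – tunicamycin 10 µg/mL final as positive, DMSO-only wells as negative · Timing – 6 h compound treatment, 37 °C · Measure – % activation vs tunicamycin · Technique – luminescence read with Steady-Glo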
UPR XBP1 act: activators of adaptive XBP1 UPR arm, primary screen, cell-based, CHO-XBP1 luciferase reporter, luminescence, uHTS. activation, % at 20 µM. actives 0.33% (n = 330,000). IRE1-XBP1 UPR activation; percent of tunicamycin response, DMSO as zero;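 active = versus positive control, 20 µM dose yields 30% or more activation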;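 note: 100% = tunicamycin at 10 µg/mL and 0% = DMSO only wells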
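Test system: CHO-XBP1 luciferase reporter cells | Buffer or medium: Serum-containing F12 medium, 10% FBS | Schedule: 6 h compound exposure at 37 °C, 5% CO2 | Detection: Steady-Glo luciferase glow luminescence, 10 min after reagent addition | Read-out basis: Activation, % of tunicamycin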
ANO1 block: TMEM16A chloride channel inhibitors, primary screen, cell-based, HTS; Anoctamin-1 (Mus musculus), Q8BHY3; HEK293 TMEM16A/YFP iodide influx fluorescence, ionomycin; normalized B-score (activity score, 25-100; higher = stronger inhibition) at 10 µM; actives 1.2% (n = 310,000);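 active = ratio plate-corrected score three or more library SD toward inhibition, starting fluorescence score within five deviations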;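 note: score derived from kinetic fluorescence span divided by baseline fluorescence per well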
Target sequence (Q8BHY3 whole entry, looked up): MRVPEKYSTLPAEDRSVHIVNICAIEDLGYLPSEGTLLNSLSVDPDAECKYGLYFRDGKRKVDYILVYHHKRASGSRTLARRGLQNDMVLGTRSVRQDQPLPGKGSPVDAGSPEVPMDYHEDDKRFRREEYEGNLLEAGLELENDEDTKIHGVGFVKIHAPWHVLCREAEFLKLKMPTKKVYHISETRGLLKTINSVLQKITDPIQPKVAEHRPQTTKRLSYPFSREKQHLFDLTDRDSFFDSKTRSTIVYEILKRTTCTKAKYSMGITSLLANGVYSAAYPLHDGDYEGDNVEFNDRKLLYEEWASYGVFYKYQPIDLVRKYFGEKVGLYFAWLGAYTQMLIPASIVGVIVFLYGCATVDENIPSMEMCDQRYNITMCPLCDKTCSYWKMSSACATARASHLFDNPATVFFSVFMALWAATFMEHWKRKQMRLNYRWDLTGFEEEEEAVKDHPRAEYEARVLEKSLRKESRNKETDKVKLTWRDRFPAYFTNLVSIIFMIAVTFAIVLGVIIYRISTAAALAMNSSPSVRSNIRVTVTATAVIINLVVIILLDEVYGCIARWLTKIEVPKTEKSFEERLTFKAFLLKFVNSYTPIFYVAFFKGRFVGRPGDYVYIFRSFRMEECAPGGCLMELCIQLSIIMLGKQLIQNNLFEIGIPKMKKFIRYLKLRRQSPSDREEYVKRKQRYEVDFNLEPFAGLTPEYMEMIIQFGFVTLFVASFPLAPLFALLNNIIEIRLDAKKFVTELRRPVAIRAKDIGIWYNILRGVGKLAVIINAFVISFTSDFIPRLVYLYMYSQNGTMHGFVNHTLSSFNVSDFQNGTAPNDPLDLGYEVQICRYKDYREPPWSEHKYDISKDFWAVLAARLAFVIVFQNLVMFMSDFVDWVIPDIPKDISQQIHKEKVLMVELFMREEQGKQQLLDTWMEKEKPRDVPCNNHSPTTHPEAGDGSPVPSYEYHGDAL
TMEM16A act: TMEM16A chloride channel activators or potentiators, primary screen, cell-based, HTS; AID 623877, 2012; HEK293 TMEM16A/YFP-H148Q/I152L, iodide quench fluorescence; hits give low values; Anoctamin-1 (Mus musculus), Q8BHY3; actives 0.3% (n = 340,000); B-score at 10 µM;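 active = fluorescence-ratio B-score plate-corrected deviation score at least 3 library SD below zero, with starting fluorescence score within 5 deviations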;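 note: channel opened by trigger with iodide after compound preincubation; score built on the fluorescence ratio of max minus min over baseline; more negative score means more quench and so TMEM16A activation or potentiation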
Starred values were filed as active, the others as inactive; i = inactive; / = not tested or not shown.

SMILES	CHOP inhibitor	Lipid droplet	UPR CHOP act	UPR XBP1 act	ANO1 block	TMEM16A act
CCNC(=O)c1ccc2c(c1)C1C3CCC(C3)C1C(c1ccccc1)N2 (centres undefined)	43.2	-8.6	-1.5	0.5	i	-6.68*
O=C(COC(=O)c1ccccc1NCCO)NCC1CCCCC1	/	/	-1.2	-0.8	/	i
Cc1ccoc1C(=O)Nc1ccc2ccccc2c1	/	41.6	0.8	-9.4	i	i
Cc1ccc(NC(=O)Cc2nnc(SCC(=O)c3ccc(Br)cc3)n2C)cc1	88.3*	14.2	0.1	-2.2	i	i
Cc1cc(OCC(=O)N2CCN(c3ccccn3)CC2)cc(C)c1Br	/	-50.3	0.8	-3.0	i	i
CC(=O)Nc1cccc(C(=O)OCC(=O)Nc2ccc(Cl)cn2)c1	/	/	1.8	2.4	i	i
CCOc1ccc2c(C)cc(=O)oc2c1OCC	9.5	/	-1.3	-5.5	i	i
CSC1CCCCC1(O)CSc1nc2c(cc1C#N)CCCC2 (centres undefined)	85.2*	-4.6	1.5	1.6	i	i
O=C(COc1ccc(Cl)cc1Br)NC(=O)NCc1ccccc1	84.2*	7.9	-1.7	0.9	i	i
CCOc1ccc(NC(=O)c2cccc(-n3cccc3)c2)cc1S(=O)(=O)N1CCOCC1	/	/	-0.8	-2.6	/	/
Cc1ccc(-c2nn(-c3ccccc3)cc2C2CC(c3cccs3)=NN2C(=O)CCC(=O)O)cc1 (centres undefined)	12.6	23.1	1.7	-4.3	i	i
O=S(=O)(c1ccc(S(=O)(=O)N2CCCC2)cc1)N1CCCCCC1	0.4	/	-1.5	-0.3	i	i
CCOC(=O)c1c(-c2ccccc2)csc1NC(=S)NC	92.6*	21.1	-1.7	3.3	i	i
COc1ccc(C(CC(=O)N2CCN(c3ccccc3)CC2)c2c(OC)cc(OC)c3ccc(=O)oc23)cc1 (centres undefined)	34.8	-2.4	3.1	-1.4	i	i
O=C(NC1CC1)C(=O)c1c(-c2ccccc2)[nH]c2ccccc12	4.6	-1.3	2.1	1.7	i	-7.55*
Cc1nn(-c2ccccc2)c2sc(C(=O)NNC(=O)COc3cccc4ccccc34)cc12	92.3*	/	-0.6	2.7	i	i
Cn1nnnc1SCC(=O)Nc1ccc(Oc2ccccc2)cc1	74.8*	14.6	1.1	1.8	i	i
Cc1cc(C)cc(-c2nnc(SCc3ccc(C(=O)O)cc3)o2)c1	-7.7	3.4	-1.6	-0.3	i	i
Cc1cccc(NC(=O)Nc2ccc(Oc3c(F)c(F)c(F)c(F)c3F)cc2)c1	9.8	/	0.7	2.0	i	i
CC[C@H](C)C(N)c1cn([C@@H](CC(N)=O)C(=O)N2CCNCC2)nn1 (some centres undefined)	/	/	-2.7	0.4	i	i
O=C(NCCC1=CCCCC1)c1cccc2c1C(=O)N(C1CCCCC1)C2	84.8*	-9.1	0.7	4.0	i	i
Nc1nn(S(=O)(=O)c2ccccc2)cc1-c1cccc([N+](=O)[O-])c1	23.1	-16.6	2.1	-1.0	i	i
N#CC1=C(N)C(C#N)(C#N)C(c2cccnc2)C2CCCC=C12 (centres undefined)	-2.2	/	-3.6	-1.2	i	/
FC(F)(F)c1ccncc1-c1nnnn1-c1ccc(Cl)cc1	13.6	-27.2	0.1	-2.2	i	i
Nc1nonc1-n1nnc(C(=O)N/N=C/c2ccc(OCc3ccccc3)cc2)c1COc1ccc(F)cc1	40.8	3.0	1.1	17.3	i	i
SMILES	CHOP inhibitor	Lipid droplet	UPR CHOP act	UPR XBP1 act	ANO1 block	TMEM16A act
CCSc1nnc(NC(=O)c2cc(-c3ccc(C)c(C)c3O)n[nH]2)s1	87.6*	-28.4	/	/	/	i
COc1ccc(-c2nc(CS(=O)(=O)CC(=O)Nc3ccc(Cl)cc3)c(C)o2)cc1	97.5*	-11.8	3.3	-1.4	i	i
C(=N\Nc1nc(Nc2ccccc2)nc(N2CCOCC2)n1)/c1c[nH]c2ccccc12	43.2	/	29.9	14.4	25*	/
Clc1ccc(N=c2ssnc2Cl)cc1	19.9	-1.9	1.8	-0.7	100*	i
COc1ccc(OC)c(NC(=O)CSc2ccccc2)c1	8.9	2.8	1.2	-0.2	i	i
CCOC(=O)c1c(C)n(C)c2cc(-c3ccc(F)cc3)c(O)cc12	79.4*	12.6	1.2	-0.6	i	i
COc1cc(OC)c(OC)cc1CCC(C)NCCC(c1ccccc1)c1ccccc1 (centres undefined)	/	30.2	-0.3	1.4	i	i
COc1ccc(OC)c2sc(NC(=O)c3ccc(Br)s3)nc12	91.4*	16.7	3.8	4.2	i	i
Cc1c(-c2nc(N)nc(Nc3ccccc3F)n2)oc2ccccc12	71.5*	22.9	5.6	11.7	i	i
CCCCCCSc1ncc(C#N)c(N)n1	83.7*	/	2.4	0.7	i	i
CCOC(=O)CNS(=O)(=O)c1ccc(C)cc1	16.1	1.1	2.6	0.6	i	i
COc1cc(NC(=O)c2sc3ncn(CC(=O)N4CCCCC4)c(=O)c3c2C)cc(OC)c1OC	/	-14.6	0.1	-4.2	i	i
C#CCOCCOCCOCCNc1nc(N2CCN(C(=O)CCCCCCCCCCNC(=O)[C@@H](CCSC)n3cc(CCO)nn3)CC2)nc(N2CCN(C(=O)CCCCCCCCCCNC(=O)[C@H]([C@@H](C)CC)n3cc(CCCCN=C(N)N)nn3)CC2)n1	/	/	1.9	0.4	i	-23.4*
Cc1cccc(N2CCN(C(=O)C3CCCCC3)CC2)c1C	96.0*	/	0.7	-1.0	i	i
COc1ccc(CNc2cccc(F)c2)cc1Br	86.2*	11.8	1.0	-2.0	i	i
COc1cc(N=C2C(=O)N3c4c(cccc42)C(C)=CC3(C)C)cc(OC)c1	34.4	6.9	-1.0	-2.3	i	i
CSc1ccc(/C=C/C(=O)OCC(=O)c2ccc[nH]2)cc1	/	/	2.8	0.6	/	i
CCOc1cc(/C=N/O)cc(Cl)c1OC	55.7	/	-0.2	-1.8	i	i
CCOc1cc(S(=O)(=O)n2cc(-c3ccc(F)cc3)c(N)n2)cc(OCC)c1OCC	74.1*	-11.0	-4.5	-3.1	i	i
